Active and inactive are the calls of the source. No cut-off for these calls is given here.
Assays:
LNCaP = assay: Anticancer activity against human LNCAP cells assessed as cell viability measured after 72 hrs by MTT assay (reference value: 100 +/- 5.0 %); assay type: functional; set-up: concentration or dose not given beside the values
HeLa = assay: Anticancer activity against human HeLa cells assessed as cell viability measured after 72 hrs by MTT assay (reference value: 100 +/- 11.5 %); assay type: functional; set-up: concentration or dose not given beside the values
MDA-MB-231 [1] = assay: Anticancer activity against human MDA-MB-231 cells assessed as cell viability measured after 72 hrs by MTT assay (reference value: 100 +/- 20.0 %); assay type: functional; set-up: concentration or dose not given beside the values
A-431 = assay: Anticancer activity against human A431 cells assessed as reduction in cell viability measured after 72 hrs by MTT assay; assay type: functional, cell-based; details: A-431, 72 h
MDA-MB-231 [2] = assay: Anticancer activity against human MDA-MB-231 cells assessed as reduction in cell viability measured after 72 hrs by MTT assay; assay type: functional, cell-based; details: MDA-MB-231, 72 h
PC-3 [3] = assay: Antiproliferative activity against human PC3 cells assessed as reduction in cell viability upto 10 uM incubated for 24 hrs by MTT assay; assay type: functional, cell-based
PC-3 [4] = assay: Antiproliferative activity against human PC3 cells assessed as reduction in cell viability at 1 to 10 uM incubated for 72 hrs by MTT assay; assay type: functional, cell-based
PC-3 [5] = assay: Induction of apoptosis in human PC3 cells assessed as decrease in mitochondrial membrane potential at 3 to 10 uM after 48 hrs by JC-1 staining based fluorescence microscopy analysis; assay type: functional, cell-based
Method in brief: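 PC-3 cells exposed to 3 or 10 μM for 48 h, then stained with JC-1 (10 μM) for 30 min in the dark. Mitochondrial potential judged by red/green fluorescence under a fluorescence microscope.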

PC-3 [6] = assay: Cell cycle arrest in human PC3 cells assessed as accumulation at S phase at 3 uM measured after 48 hrs by RNase/propidium iodide staining based flow cytometry analysis (reference value: 22.40 %); assay type: functional
PC-3 [7] = assay: Cell cycle arrest in human PC3 cells assessed as accumulation at G2/M phase at 3 uM measured after 48 hrs by RNase/propidium iodide staining based flow cytometry analysis (reference value: 34.95 %); assay type: functional
PC-3 [8] = assay: Cell cycle arrest in human PC3 cells assessed as accumulation at G0/G1 phase at 10 uM measured after 48 hrs by RNase/propidium iodide staining based flow cytometry analysis (reference value: 42.59 %); assay type: functional
PC-3 [9] = assay: Cell cycle arrest in human PC3 cells assessed as accumulation at G2/M phase at 10 uM measured after 48 hrs by RNase/propidium iodide staining based flow cytometry analysis (reference value: 34.95 %); assay type: functional
PC-3 [10] = assay: Induction of apoptosis in human PC3 cells assessed as nuclear condensation at 3 to 10 uM after 72 hrs by Hoechst 33342 staining based fluorescence microscopy; assay type: functional, cell-based
Method in brief: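 PC-3 cells treated 72 h with 3 or 10 μM, stained with Hoechst 33342 for 15 min at room temperature in the dark, washed with PBS, and nuclei examined by fluorescence microscopy for condensation.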

PC-3 [11] = assay: Induction of apoptosis in human PC3 cells assessed as upregulation of Bax expression measured after 72 hrs by Western blot analysis; assay type: functional, cell-based
Method in brief: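 Western blot: PC-3 seeded 1.25 × 10^5/well, exposed to 0.1–10 μM for 72 h. Lysed in 2× SDS buffer and sonicated; 20–25 μg protein run on 12% SDS gel, transferred to PVDF, blocked in 5% BSA/TBST. Primary antibodies overnight, secondary 1 h; ECL detection, β-actin loading control.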

PC-3 [12] = assay: Induction of cell death in human PC3 cells at 3 uM measured after 72 hrs by propidium iodide staining based flow cytometry analysis (reference value: 0.5 %); assay type: functional
Method in brief: (§1)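 PC-3 cells in six-well plates exposed to 3 or 10 μM for 72 h, 0.1% DMSO vehicle as control; cells harvested, PBS-washed, stained with propidium iodide (5 μg/mL) 20 min at 4 °C; percentage dead cells read by flow cytometry; t-test against vehicle.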

PC-3 [13] = assay: Induction of cell death in human PC3 cells at 10 uM measured after 72 hrs by propidium iodide staining based flow cytometry analysis (reference value: 0.5 %); assay type: functional; method in brief: as §1
PC-3 [14] = assay: Antimigratory activity against human PC3 cells assessed as reduction in cell migration at 3 to 10 uM measured upto 24 hrs by scratch wound healing assay; assay type: functional, cell-based
Method in brief: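 Wound healing: PC-3 seeded 3 × 10^5/well, grown to a monolayer at 37 °C, 5% CO2. Scratch made with a pipette tip, detached cells washed off, then 3 or 10 μM added.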

PC-3 [15] = assay: Antimetastatic activity against human PC3 cells assessed as inhibition of MMP-9 at 3 to 10 uM measured after 48 hrs by gelatin zymography; assay type: functional, cell-based
Method in brief: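 PC-3 monolayers scratched, then treated with 3 or 10 μM for 48 h in serum-containing medium, then 24 h in serum-free medium. Conditioned medium run non-reduced on 7.5% SDS-PAGE containing gelatin 4 mg/mL. Gel washed in 2.5% Triton X-100, incubated 24 h at 37 °C in Tris pH 7.5 with CaCl2/ZnCl2, Coomassie stained; lysis seen as clear bands.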

PC-3 [16] = assay: Downregulation of E2F1 mRNA expression in human PC3 cells at 3 to 10 uM measured after 72 hrs by TRIzol dye based RT-PCR analysis; assay type: functional, cell-based
Method in brief: (§2)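 PC-3 (1.25 × 10^5/well) treated 72 h with 3 or 10 μM. Total RNA extracted with TRIzol; cDNA made from 2 μg RNA. SYBR qPCR: 95 °C 10 min, then 40 cycles of 95 °C/60 °C. Expression normalised to GAPDH by 2^-ΔΔCt; three experiments.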

PC-3 [17] = assay: Downregulation of PCNA mRNA expression in human PC3 cells at 3 to 10 uM measured after 72 hrs by TRIzol dye based RT-PCR analysis; assay type: functional, cell-based; method in brief: as §2
PC-3 [18] = assay: Downregulation of cyclinB1 mRNA expression in human PC3 cells at 3 to 10 uM measured after 72 hrs by TRIzol dye based RT-PCR analysis; assay type: functional, cell-based; method in brief: as §2
PC-3 [19] = assay: Upregulation of p21 mRNA expression in human PC3 cells at 3 to 10 uM measured after 72 hrs by TRIzol dye based RT-PCR analysis; assay type: functional, cell-based
Method in brief: (§3)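 PC-3 cells (1.25×10^5 per well) treated 72 h at 3 or 10 μM; total RNA by TRIzol, cDNA from 2 μg; SYBR real-time PCR, 95 °C 10 min then 40 cycles 95 °C 15 s/60 °C; Ct normalised to GAPDH, relative expression by 2^-ΔΔCt; three experiments.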

PC-3 [20] = assay: Upregulation of NOXA mRNA expression in human PC3 cells at 3 to 10 uM measured after 72 hrs by TRIzol dye based RT-PCR analysis; assay type: functional, cell-based; method in brief: as §3
PC-3 [21] = assay: Downregulation of Pin1 in human PC3 cells harboring siRNA measured after 72 hrs by Western blot analysis; assay type: functional, cell-based
Method in brief: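 PC-3 cells (1.5 × 10^5/well) transfected with Pin1 siRNA (25 nM) using Lipofectamine RNAiMAX in Opti-MEM, alone or with test agent, for 72 h. Pin1 assessed by western blot with β-actin loading control.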

[22] = target: Peptidyl-prolyl cis-trans isomerase NIMA-interacting 1 (Homo sapiens) (UniProt Q13526); assay: Inhibition of proteasome mediated Pin1 in human PC3 cells at 10 uM measured after 72 hrs in presence of MG132; assay type: cell-based
Sequence of Peptidyl-prolyl cis-trans isomerase NIMA-interacting 1 (Homo sapiens) (Q13526 whole entry): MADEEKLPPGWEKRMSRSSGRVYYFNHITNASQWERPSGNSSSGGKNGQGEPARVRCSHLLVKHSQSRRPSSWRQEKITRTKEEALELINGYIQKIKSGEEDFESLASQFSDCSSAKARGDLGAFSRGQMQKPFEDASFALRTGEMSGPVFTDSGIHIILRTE

## COC(=O)Cc1ccc(S[C@@H]2O[C@@H]3O[C@@]4(C)CC[C@H]5[C@H](C)CC[C@@H]([C@H]2C)[C@@]35OO4)cc1
LNCaP
  Activity: 38%
HeLa
  Activity: 43%
MDA-MB-231 [1]
  Activity: 45%
A-431
  IC50: 13.3 µM
MDA-MB-231 [2]
  IC50: 9.03 µM
PC-3 [3]
  Activity: inactive
PC-3 [4]
  Activity: Active
PC-3 [5]
  Activity: Active
PC-3 [6]
  Activity: 13.26%
PC-3 [7]
  Activity: 32.24%
PC-3 [8]
  Activity: 53.71%
PC-3 [9]
  Activity: 32.19%
PC-3 [10]
  Activity: Active
PC-3 [11]
  Activity: Dose-dependent effect
PC-3 [12]
  Activity: 26.3%
PC-3 [13]
  Activity: 28.9%
PC-3 [14]
  Activity: Active
PC-3 [15]
  inhibition: Dose-dependent effect
PC-3 [16]
  Activity: Active
PC-3 [17]
  Activity: Active
PC-3 [18]
  Activity: Active
PC-3 [19]
  Activity: Active
PC-3 [20]
  Activity: Active
PC-3 [21]
  Activity: Active
[22]
  inhibition: inactive

From ChEMBL document CHEMBL4359825, “Synthesis of novel S-linked dihydroartemisinin derivatives and evaluation of their anticancer activity” (Eur J Med Chem, 2019)
